Measured values pooled from the literature.
Compare with care: the assays were run in different laboratories. In brackets after ≈: the same amount, converted by molar mass.

C#Cc1ccc(C(=O)NN=Cc2c(O)cccc2C#C)cc1  MIC80 (Cryptococcus neoformans; microbial growth, broth dilution; pH 7.4): 0.015 µg/mL (≈ 0.052 µM)
COc1cnc(OC)n2nc(NS(=O)(=O)c3c(OCC(F)F)cccc3C(F)(F)F)nc12  inhibition (HaCaT; cell growth or viability, CCK-8; 6.25 µM, 72 h): 0.85%
O=C1CCP(=[Se])(c2ccccc2)CC1  IC50 (HaCaT; cell growth or viability, MTT; 72 h): > 100 µM
O=C/C=C/c1ccccc1  inhibition zone (Bacillus subtilis; microbial growth, well diffusion; MTCC121; 1000 µg/mL, 18 h): 8 mm
O=C1CCc2cc(-c3cccc(OC(=O)[C@H]4[C@H](c5ccccc5)[C@@H](C(=O)O)[C@H]4c4ccccc4)c3)ccc2N1  IC50 (WI-38; cell growth or viability, MTT): 77 µM
N.N.[Cl][Pt][Cl]  IC50 (HaCaT; cell growth or viability, MTT; 72 h): 6.3 µM
C#Cc1cccc(C=NNC(=O)c2ccc(Br)c(Br)c2)c1O  MFC (Cryptococcus neoformans; microbial killing): 0.12 µg/mL (≈ 0.284 µM)
CC[C@H](C)C[C@H](C)CCCCCCCCC(=O)N[C@H]1C[C@@H](O)[C@@H](NCCN)NC(=O)[C@@H]2[C@@H](O)CCN2C(=O)[C@H]([C@H](O)CCN)NC(=O)[C@H]([C@H](O)[C@@H](O)c2ccc(O)cc2)NC(=O)[C@@H]2C[C@@H](O)CN2C(=O)[C@H]([C@@H](C)O)NC1=O  MFC (Nakaseomyces glabratus; microbial killing, broth dilution; ATCC15126; 48 h): 0.5 µg/mL (≈ 0.457 µM)
C#Cc1ccc(C=NNC(=O)c2ccc(Br)cc2)c(O)c1  MIC80 (Cryptococcus neoformans; microbial growth, broth dilution; pH 7.4): 0.03 µg/mL (≈ 0.0874 µM)
N.N.[Cl][Pt][Cl]  inhibition (OCI-LY19; cell growth or viability, ATP luminescence; 10 µM, 72 h): 100%
C#Cc1ccc(C=NNC(=O)c2ccc(Br)c(O)c2)c(O)c1  MIC80 (Cryptococcus neoformans; microbial growth, broth dilution; pH 7.4): 1 µg/mL (≈ 2.78 µM)
O=C1CCP(=S)(c2ccccc2)CC1  IC50 (HaCaT; cell growth or viability, MTT; 72 h): 14.2 µM
